Source: ChEMBL document CHEMBL3351588, “Design, synthesis and biological evaluation of N-alkyl or aryl substituted isoindigo derivatives as potential dual cyclin-dependent kinase 2 (CDK2)/glycogen synthase kinase 3β (GSK-3β) phosphorylation inhibitors” (Eur J Med Chem, 2014)
The source made the active and inactive calls. No cut-off for these calls is given here.

Tests used:
K562 [1] = test: Induction of apoptosis in human K562 cells assessed as viable cells level at 30 uM after 48 hrs by Annexin V-FITC/propidium iodide staining based flow cytometry (reference value: 99.21%); format: functional
Summary of the method: (§1)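 K562 cells exposed for 24 h or 48 h to 0, 5.0, 10.0, 15.0, 20.0 or 30.0 µM; vehicle DMSO 0.5% v/v. Cells stained with FITC-Annexin V, then counterstained with PI, and analysed by FACScan flow cytometry. Quadrants: Annexin V−/PI− viable; Annexin V+/PI− early apoptotic; Annexin V+/PI+ late apoptotic/necrotic.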

K562 [2] = test: Induction of apoptosis in human K562 cells assessed as late apoptotic cells level at 5 uM after 48 hrs by Annexin V-FITC/propidium iodide staining based flow cytometry (reference value: 0.54%); format: functional; summary of the method: as §1
K562 [3] = test: Induction of apoptosis in human K562 cells assessed as early apoptotic cells level at 5 uM after 48 hrs by Annexin V-FITC/propidium iodide staining based flow cytometry (reference value: 0.24%); format: functional; summary of the method: as §1
K562 [4] = test: Induction of apoptosis in human K562 cells after 48 hrs by Annexin V-FITC/propidium iodide staining based flow cytometry; format: functional, cell-based; summary of the method: as §1
K562 [5] = test: Induction of apoptosis in human K562 cells assessed as necrotic cells level at 5 uM after 24 hrs by Annexin V-FITC/propidium iodide staining based flow cytometry (reference value: 0.0%); format: functional; summary of the method: as §1
K562 [6] = test: Induction of apoptosis in human K562 cells assessed as early apoptotic cells level at 20 uM after 48 hrs by Annexin V-FITC/propidium iodide staining based flow cytometry (reference value: 0.24%); format: functional; summary of the method: as §1
K562 [7] = test: Induction of apoptosis in human K562 cells assessed as early apoptotic cells level at 15 uM after 48 hrs by Annexin V-FITC/propidium iodide staining based flow cytometry (reference value: 0.24%); format: functional; summary of the method: as §1
K562 [8] = test: Induction of cell cycle arrest in human K562 cells assessed as accumulation at G2/M phase at 5 uM after 24 hrs by propidium iodide staining based flow cytometry (reference value: 18.96%); format: functional
K562 [9] = test: Induction of apoptosis in human K562 cells assessed as late apoptotic cells level at 5 uM after 24 hrs by Annexin V-FITC/propidium iodide staining based flow cytometry (reference value: 0.79%); format: functional; summary of the method: as §1
K562 [10] = test: Induction of apoptosis in human K562 cells assessed as early apoptotic cells level at 10 uM after 48 hrs by Annexin V-FITC/propidium iodide staining based flow cytometry (reference value: 0.24%); format: functional; summary of the method: as §1
K562 [11] = test: Induction of cell cycle arrest in human K562 cells assessed as accumulation at S phase at 10 uM after 24 hrs by propidium iodide staining based flow cytometry (reference value: 44.90%); format: functional
MGC-803 = test: Cytotoxicity against human MGC803 cells after 48 hrs by SRB assay; format: functional, cell-based; settings: MGC-803, 48 h
Summary of the method: (§2)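 Cells seeded at 5 × 10³ per well and allowed to attach for 12 h, then exposed to a range of drug concentrations in their own medium for 48 h. Fixed with ice-cold TCA for 1 h at 4 °C, washed, then stained with 0.4% SRB for 30 min at room temperature. IC50 is the mean of three independent experiments.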

K562 [12] = test: Induction of cell cycle arrest in human K562 cells assessed as accumulation at G2/M phase at 30 uM after 24 hrs by propidium iodide staining based flow cytometry (reference value: 18.96%); format: functional
[13] = Cytotoxicity against human HCT116 cells after 48 hrs by SRB assay; format: functional, cell-based; settings: HCT-116, 48 h; summary of the method: as §2
K562 [14] = test: Induction of cell cycle arrest in human K562 cells assessed as accumulation at S phase at 30 uM after 24 hrs by propidium iodide staining based flow cytometry (reference value: 44.90%); format: functional
K562 [15] = test: Induction of apoptosis in human K562 cells assessed as late apoptotic cells level at 30 uM after 24 hrs by Annexin V-FITC/propidium iodide staining based flow cytometry (reference value: 0.79%); format: functional; summary of the method: as §1
K562 [16] = test: Induction of apoptosis in human K562 cells assessed as late apoptotic cells level at 10 uM after 24 hrs by Annexin V-FITC/propidium iodide staining based flow cytometry (reference value: 0.79%); format: functional; summary of the method: as §1
K562 [17] = test: Induction of apoptosis in human K562 cells assessed as early apoptotic cells level at 30 uM after 48 hrs by Annexin V-FITC/propidium iodide staining based flow cytometry (reference value: 0.24%); format: functional; summary of the method: as §1
K562 [18] = test: Increase in GSK3beta protein expression in human K562 cells at 5 to 30 uM after 24 hrs by Western blotting method; format: functional, cell-based
Summary of the method: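 K562 cells treated for 24 h; negative control DMSO 0.5% v/v, meisoindigo positive control. Lysates separated on 10% SDS-PAGE and transferred to nitrocellulose. Blocked with 5% milk in PBS-0.1% Tween-20, then probed for GSK-3β and p-GSK-3β (Ser9) for 2 h at room temperature, with β-actin as loading control. Detected with IRDye secondaries by infrared imaging and quantified by band gray value; p<0.05 versus DMSO.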

K562 [19] = test: Cytotoxicity against human K562 cells after 48 hrs by SRB assay; format: functional, cell-based; settings: K562, 48 h; summary of the method: as §2
K562 [20] = test: Induction of cell morphological changes in human K562 cells assessed as chromatin condensation at 5 to 30 uM after 24 hrs by Hoechst 33342/propidium iodide staining based inverted fluorescence microscopy; format: functional
Summary of the method: (§3)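 Cells treated for 24 h with 5.0–30.0 μM or with 0.5% DMSO, then collected and washed with PBS. Stained with Hoechst 33342 (5.0 μg/mL, 10 min, 37 °C), then with PI (10.0 μg/mL, 10 min, room temperature, dark). Nuclei scored by fluorescence microscopy as condensed/bright, fragmented, or PI-positive.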

K562 [21] = test: Induction of apoptosis in human K562 cells assessed as late apoptotic cells level at 20 uM after 48 hrs by Annexin V-FITC/propidium iodide staining based flow cytometry (reference value: 0.54%); format: functional; summary of the method: as §1
K562 [22] = test: Induction of apoptosis in human K562 cells assessed as necrotic cells level at 5 uM after 48 hrs by Annexin V-FITC/propidium iodide staining based flow cytometry (reference value: 0.01%); format: functional; summary of the method: as §1
K562 [23] = test: Induction of cell cycle arrest in human K562 cells assessed as accumulation at G0/G1 phase at 10 uM after 24 hrs by propidium iodide staining based flow cytometry (reference value: 36.14%); format: functional
HeLa = test: Cytotoxicity against human HeLa cells after 48 hrs by SRB assay; format: functional, cell-based; summary of the method: as §2
K562 [24] = test: Induction of cell morphological changes in human K562 cells assessed as nuclei compaction at 5 to 30 uM after 24 hrs by Hoechst 33342/propidium iodide staining based inverted fluorescence microscopy; format: functional; summary of the method: as §3
K562 [25] = test: Induction of apoptosis in human K562 cells assessed as viable cells level at 30 uM after 24 hrs by Annexin V-FITC/propidium iodide staining based flow cytometry (reference value: 97.64%); format: functional; summary of the method: as §1
K562 [26] = test: Reduction in beta-catenin protein expression in human K562 cells at 5 to 30 uM after 24 hrs by Western blotting method; format: functional, cell-based
K562 [27] = test: Induction of apoptosis in human K562 cells assessed as early apoptotic cells level at 15 uM after 24 hrs by Annexin V-FITC/propidium iodide staining based flow cytometry (reference value: […]); format: functional
K562 [28] = test: Induction of apoptosis in human K562 cells assessed as necrotic cells level at 10 uM after 24 hrs by Annexin V-FITC/propidium iodide staining based flow cytometry (reference value: 0.0%); format: functional; summary of the method: as §1

Structure (SMILES): COc1ccc(N2C(=O)/C(=C3/C(=O)Nc4ccccc43)c3ccccc32)cc1
- Activity (K562 [1]): 62.69%
- Activity (K562 [2]): 0.76%
- Activity (K562 [3]): 1.46%
- Activity (K562 [4]): Dose-dependent effect
- Activity (K562 [5]): 0%
- Activity (K562 [6]): 5.51%
- Activity (K562 [7]): 2.1%
- Activity (K562 [8]): 16.81%
- Activity (K562 [9]): 1.54%
- Activity (K562 [10]): 1.68%
- Activity (K562 [11]): 50.88%
- IC50 (MGC-803): 122 µM
- Activity (K562 [12]): 11.8%
- IC50 [13]: > 200 µM
- Activity (K562 [14]): 62.77%
- Activity (K562 [15]): 20.02%
- Activity (K562 [16]): 2.45%
- Activity (K562 [17]): 19.3%
- Activity (K562 [18]): Dose-dependent effect
- IC50 (K562 [19]): 7.8 µM
- Activity (K562 [20]): Active
- Activity (K562 [21]): 11.56%
- Activity (K562 [22]): 0%
- Activity (K562 [23]): 34.81%
- IC50 (HeLa): 166 µM
- Activity (K562 [24]): Active
- Activity (K562 [25]): 56.98%
- inhibition (K562 [26]): Dose-dependent effect
- Activity (K562 [27]): 5.34%
- Activity (K562 [28]): 0.01%
